This is one part of a sample in which hits are shown more often than they occur.
PGC1a acetyl up = raises PGC1a acetylation signal in U2OS cells. U2OS PGC1a acetylation AlphaScreen, overnight. activation, % at 15.6 µM. 350,000 compounds, 0.21% hits;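 active = every replicate reaching activation of at least 50%, whatever the mean replicate activation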;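 note: hits raise the AlphaScreen acetylation signal above neutral controls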
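Test system: U2OS cells expressing flag-PGC1a plus GCN5; Amount: 7000 U2OS cells per well; Compound: single test concentration per compound; Incubation: compound overnight at 37 °C, each detection step 1 h RT; Signal: AlphaScreen lysate read.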
Of the large screens only hits and unclear results are named; the others gave an inactive call.

C[C@H]1CCCCO[C@H](CN(C)Cc2ccncc2)[C@@H](C)CN([C@@H](C)CO)C(=O)c2cc(NS(=O)(=O)c3ccccc3)ccc2O1	none
Cc1ccc(NC(=O)CN(C)S(=O)(=O)c2cccs2)c(Br)c1	PGC1a acetyl up 59
C=CS(=O)(=O)N(Cc1ccc(Cl)c(Cl)c1)C[C@@H](O)CO	PGC1a acetyl up 65.4
CCC(C)(C)NC(=O)c1ccc2c(c1)S(=O)(=O)c1ccccc1C2=O	none
O=C(COC(=O)c1ccccc1C(=O)c1ccc(Cl)c([N+](=O)[O-])c1)NC1CC1	PGC1a acetyl up 94
O=c1[nH]c(=O)c2[nH]c(=S)[nH]c2[nH]1	none
Nc1cc2ccncc2c2ccccc12	none
OC[C@H]1O[C@@H](n2cnc3c(NCc4ccco4)ncnc32)[C@H](O)[C@@H]1O	PGC1a acetyl up 72.3
C[C@@H]1CCCCO[C@@H](CN(C)C)[C@@H](C)CN([C@H](C)CO)C(=O)c2cc(NS(=O)(=O)c3ccc(Cl)cc3)ccc2O1	none
CCOCCCNc1nc2c(c(=O)n(C)c(=O)n2C)n1CCCc1ccccc1	none
CN(C)C(=O)c1ccc(-c2ccc([C@H]3[C@H]4CN(C(=O)CC5CC5)CC(=O)N4[C@H]3CO)cc2)cc1	none
COc1ccc(CCN2C(=O)c3[nH]nc(-c4ccccc4O)c3C2c2ccccc2)cc1OC (configuration not stated)	PGC1a acetyl up 53
CCOC(=O)N1CCN(C(=O)c2cc(Cl)c(Cl)cc2C(=O)O)CC1	none
O=C(Cc1ccccn1)NCC[C@@H]1CC[C@@H](NC(=O)Nc2ccc(C(F)(F)F)cc2)[C@@H](CO)O1	none
c1ccc(CNc2ncnc3nc[nH]c23)cc1	none
O=C(COc1ccccc1Cl)Nc1ccc(Cl)cn1	PGC1a acetyl up 98.2
COc1ccc(S(=O)(=O)N2CCOCC2)cc1NC(=O)CCNC(=O)c1ccc([N+](=O)[O-])cc1	PGC1a acetyl up 419.4
C[C@H]1CN([C@@H](C)CO)C(=O)c2cc(/C=C/c3ccccc3)cnc2O[C@H]1CN(C)C(=O)CN(C)C	none
CC(=O)Nc1cc(OC(C)=O)c2nonc2c1OC(C)=O	none
C[C@@H]1CN([C@@H](C)CO)C(=O)CCCn2cc(nn2)CO[C@H]1CN(C)C(=O)Cc1ccccc1	none
O=C(CSc1nc2c(sc3ccccc32)c(=O)n1CCc1ccccc1)NCc1ccco1	none
CO[C@@H]1CN(C)C(=O)c2ccc(NS(C)(=O)=O)cc2OC[C@@H](C)N(Cc2nccs2)C[C@@H]1C	none
CCOc1ccc(S(=O)(=O)/N=C(/Nc2ccc(C(C)=O)cc2)c2ccccc2)cc1	PGC1a acetyl up 66
COc1ccc(/C=N/NC(=O)c2ccc(NC(=O)c3cccc([N+](=O)[O-])c3)cc2)c(OC)c1	none
N#Cc1ccsc1NC(=O)CSc1nnc(NC2CC2)s1	none
COc1cc(CNC(=O)c2cc(-c3cc(C)cc(F)c3)n[nH]2)cc(OC)c1	none
O=C(C1CCCO1)N1CCN(Cc2c(O)ccc3ccccc23)CC1 (configuration not stated)	PGC1a acetyl up 191
O=C(Nc1cc(S(=O)(=O)N2CCOCC2)ccc1Cl)c1cc([N+](=O)[O-])ccc1Cl	PGC1a acetyl up 67
Clc1ccccc1CN1CCSCC1	none
CN1CCN(C(=O)CSc2nc(-c3cccs3)cc(-c3cccs3)c2C#N)CC1	PGC1a acetyl up 61
COc1cccc(C(=O)c2c[nH]c(C(=O)NCc3cccnc3)c2)c1	PGC1a acetyl up 85.5
COc1ccc(NC(=O)N[C@H]2CC[C@H](CCn3cc(-c4ccccc4F)nn3)O[C@@H]2CO)cc1	none
Cc1ccccc1-c1ccc(C2[C@@H]3CN(C(=O)Nc4cccc(F)c4)C[C@H]2N3)cc1 (some centres not stated)	PGC1a acetyl up 55.6
Cc1cc(C(=O)OCC(=O)N(C)c2ccccc2)ccc1[N+](=O)[O-]	none
O=C(Nc1ccccc1)C1=C(c2ccccc2)S(=O)(=O)CCS1(=O)=O	PGC1a acetyl up 104
C[C@@H]1CN([C@@H](C)CO)C(=O)c2cccc(NC(=O)c3ccc(-c4nccs4)cc3)c2O[C@@H]1CN(C)C(=O)Nc1ccc(C(F)(F)F)cc1	none
C=C1C(=O)OC2C1CCC(C)=C1C(=O)C3OC3(C)C12 (configuration not stated)	PGC1a acetyl up 82
Cc1sc2ncnc(N3CCC(C(=O)NNC(=O)COc4ccc(Cl)cc4)CC3)c2c1C	none
CN(C)c1ccc(C(=O)NC2(N3CCC3=O)CCCC2)cc1	none
O=C(CSc1nc2ccccc2c(=O)n1CC1CCCO1)N1CCN(c2ccccc2)CC1 (configuration not stated)	none
OCCN(Cc1ccccc1)CC1CCCCC1	none
Cc1ccc(C)c(C(=O)Cn2ncc(Cl)c(Cl)c2=O)c1	PGC1a acetyl up 485
COC(=O)c1ccc2c(c1)C(C)(C)C(/C=C/c1ccc(O)cc1)=[N+]2C	PGC1a acetyl up 59
C[C@@H]1CN([C@@H](C)CO)C(=O)CCCn2nncc2CO[C@H]1CN(C)CC1CCCCC1	none
COc1ccc2c3c([nH]c2c1)[C@@H](CO)N(C(=O)c1ccccc1)CC31CCN(S(=O)(=O)c2cccs2)CC1	none
COc1ccc2c(-c3ccccc3)cc(=O)[nH]c2c1	none
Cc1cccc(-c2ccc(C3[C@@H]4CN(Cc5cccc(F)c5)C[C@H]3N4)cc2)c1 (some centres not stated)	PGC1a acetyl up 59
CCOC(=O)NC(=S)Nc1cccc(NC(=S)NC(=O)OCC)c1	none
CCCCCCCCCCCCS[C@H]1CS(=O)(=O)C[C@@H]1O	none
CN(C)Cc1csc(NC(=O)Nc2ccccc2-c2ccccc2)n1	PGC1a acetyl up 51.7
O=C(c1ccc2ccccc2c1)N1CCCC1	none
O=CNc1ccc2c(c1)Cc1cc([N+](=O)[O-])ccc1-2	PGC1a acetyl up 54.4
CC(C(=O)N1CCc2ccccc2C1)N(c1ccccc1)S(C)(=O)=O (configuration not stated)	none
O=C(CSc1nc(O)cc(=O)n1-c1ccccc1)N1CCCCC1	none
COc1ccc(C2c3c(oc4ccccc4c3=O)C(=O)N2CCN2CCOCC2)cc1OC (configuration not stated)	none
CCNC(=S)NNC(=O)c1csc2ccccc12	none
CC(c1ccccc1)N1CCN(C(=O)CCl)CC1 (configuration not stated)	none
O=C(Cn1cc(C(=O)c2cccs2)c2ccccc21)NCC1CCCO1 (configuration not stated)	PGC1a acetyl up 86
O=C1/C(=C/c2ccc(N3CCOCC3)o2)SC(=Nc2ccccc2)N1CCc1c[nH]c2ccccc12	none
Cc1cc(S(=O)(=O)c2ccc([N+](=O)[O-])cn2)ccc1Br	PGC1a acetyl up 135
COc1ccc(-c2onc(C)c2-c2ccc(C(=O)OC(C)C)o2)c(O)c1	none
O=C1Nc2c(Br)cc(Br)c3cccc1c23	none
COc1cccc2cc(C(C)N(CCCN3CCOCC3)C(=S)Nc3cc(C)ccc3C)oc12 (configuration not stated)	none
CCCOC1CCCN(C(=O)c2cc(Cl)c(Cl)cc2C(=O)O)C1 (configuration not stated)	PGC1a acetyl up 87
CCN1CCN(Cc2ccc(NC(=O)c3cc(NC(=O)c4cncc(-c5ccc(C#N)cc5)c4)cc(OC)c3)cc2C(F)(F)F)CC1	none
COc1ccccc1NC(=O)/C=C1\SCC(=O)N1C	none
C=CC(=O)N1C/C(=C/c2ccc(F)cc2)C(=O)/C(=C\c2ccc(F)cc2)C1	none
